Assay results pooled from the literature.
Compare with care: the assays were run in different laboratories.
Target: Activin receptor type-1-like (ACVRL1, Homo sapiens, UniProt P37023)

Compound	test	conditions	measurement	result
CNC(=O)c1cc(Oc2ccc(NC(=O)Nc3ccc(Cl)c(C(F)(F)F)c3)cc2)ccn1	cell-free assay	0.5 µM	remaining signal	104%
Cc1cnc(NC2CCOCC2)nc1-n1cnc(C(=O)NC(CN)c2cc(F)cc(Cl)c2)c1 (stereo not drawn)	enzyme activity, inhibitor, radiometric	1 µM	remaining activity	100%
Cc1ccc(C(=O)Nc2ccc(CN3CCN(C)CC3)c(C(F)(F)F)c2)cc1C#Cc1cnc2cccnn12	cell-free assay	23.5 nM	remaining signal	100%
N#CCCc1ccc2c(c1)-c1[nH]c3ccc([N+](=O)[O-])cc3c1CC(=O)N2	cell-free assay	0.5 µM	remaining signal	53.6%
N#Cc1ccc(Nc2ccc3[nH]c(=O)[nH]c3c2)c(Cl)c1	binding, competition with immobilised ligand	1 µM	remaining binding	100%
C#Cc1cccc(Nc2ncnc3cc(OCCOC)c(OCCOC)cc23)c1	cell-free assay	0.5 µM	remaining signal	101%
O=C(Nc1cnn(-c2csc(C(=O)NC3COC3)c2)c1)Nc1c(F)cccc1Cl	enzyme activity, inhibitor	5 µM	remaining activity	120%
Cc1ccc(C(=O)NCc2ccsc2)cc1C#Cc1cn(C(C)C)c2ncnc(N)c12	enzyme activity, inhibitor	1 µM	activity vs control	94%
Cc1cc(NC(=O)c2cccc3cc(-c4cccc5[nH]nc(N)c45)ccc23)ccc1F	enzyme activity, inhibitor	0.1 µM	activity vs control	143%
CO[C@@H](C)c1c(Nc2ccc([C@H](N(C)C(=O)C3CCS(=O)(=O)CC3)C(F)(F)F)cc2)cnc2cc(Cl)nn12	cell-free assay, competition with immobilised ligand	1 µM	remaining binding	100%
CC(C)(C)c1nc(-c2cccc(NS(=O)(=O)c3c(F)cccc3F)c2F)c(-c2ccnc(N)n2)s1	enzyme activity, inhibitor, radiometric	1 µM	remaining activity	75%
CCCCN(CCCC)C(=O)CN1C[C@H](c2cc(OC)c3c(c2)OCO3)[C@@H](C(=O)O)[C@@H]1CC(C)(C)CCC	cell-free assay, competition with immobilised ligand	1 µM	remaining binding	100%
O=C1Nc2ccc(Cl)cc2C1=Cc1cc(Cl)c(O)c(Cl)c1	cell-free assay	0.5 µM	remaining signal	96.4%
C[C@H](c1cccc(C#N)c1)n1cc(Cl)cc(C(N)=O)c1=N	cell-free assay, competition with immobilised ligand	1 µM	remaining binding	93%
Cc1ccc(NC(=O)c2ccc(C)c(C(F)(F)F)c2)cc1C#Cc1nn(C2CCC(O)CC2)c2ncnc(N)c12 (stereo not drawn)	cell-free assay	10 µM	remaining signal	71%
